Data from ChEMBL document CHEMBL4725431, “Harmaline Analogs as Substrate-Selective Cyclooxygenase-2 Inhibitors” (ACS Med Chem Lett, 2020).

Key:
[1] = target: T1, Prostaglandin G/H synthase 1 (Ovis aries, UniProt P05979); assay: Inhibition of ovine COX1 using [1-14C]AA as substrate preincubated for 20 mins followed by substrate addition and measured for 30 sec by thin layer chromatography analysis
T1 sequence (P05979 whole entry): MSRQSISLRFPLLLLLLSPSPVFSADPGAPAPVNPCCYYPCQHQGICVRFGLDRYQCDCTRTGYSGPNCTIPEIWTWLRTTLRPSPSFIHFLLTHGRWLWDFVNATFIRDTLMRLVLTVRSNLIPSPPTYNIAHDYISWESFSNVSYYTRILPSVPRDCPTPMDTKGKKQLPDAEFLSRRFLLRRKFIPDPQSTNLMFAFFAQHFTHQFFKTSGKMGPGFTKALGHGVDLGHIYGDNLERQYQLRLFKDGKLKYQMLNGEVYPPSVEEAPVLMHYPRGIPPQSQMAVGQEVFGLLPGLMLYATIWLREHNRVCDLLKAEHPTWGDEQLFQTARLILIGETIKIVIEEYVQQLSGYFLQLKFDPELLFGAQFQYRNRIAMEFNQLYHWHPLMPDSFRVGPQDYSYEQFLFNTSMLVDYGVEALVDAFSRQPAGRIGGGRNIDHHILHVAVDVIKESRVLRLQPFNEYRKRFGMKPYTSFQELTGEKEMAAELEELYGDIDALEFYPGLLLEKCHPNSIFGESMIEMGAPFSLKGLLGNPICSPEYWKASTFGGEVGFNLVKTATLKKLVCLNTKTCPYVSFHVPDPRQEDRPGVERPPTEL
How it was run: (§1)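 Purified enzyme (murine COX-2 at 63 nM, ovine COX-1 at 22.5 nM), hematin-reconstituted, in 100 mM Tris-HCl pH 8.0 with 500 μM phenol. Several inhibitor concentrations or DMSO vehicle preincubated 20 min, then [1-14C]AA 5 μM added at 37 °C for 30 s. Stopped by ether/methanol/citrate pH 4.0 extraction. Radiolabelled PGs separated on TLC and quantified by radioactivity scanning. Run in triplicate.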

[2] = target: T2, Prostaglandin G/H synthase 2 (Mus musculus, UniProt Q05769); assay: Inhibition of mouse COX2 using 2-arachidonylglycerol as substrate preincubated for 3 mins followed by substrate addition and measured for 30 sec by LC/MS analysis
T2 sequence (Q05769 whole entry): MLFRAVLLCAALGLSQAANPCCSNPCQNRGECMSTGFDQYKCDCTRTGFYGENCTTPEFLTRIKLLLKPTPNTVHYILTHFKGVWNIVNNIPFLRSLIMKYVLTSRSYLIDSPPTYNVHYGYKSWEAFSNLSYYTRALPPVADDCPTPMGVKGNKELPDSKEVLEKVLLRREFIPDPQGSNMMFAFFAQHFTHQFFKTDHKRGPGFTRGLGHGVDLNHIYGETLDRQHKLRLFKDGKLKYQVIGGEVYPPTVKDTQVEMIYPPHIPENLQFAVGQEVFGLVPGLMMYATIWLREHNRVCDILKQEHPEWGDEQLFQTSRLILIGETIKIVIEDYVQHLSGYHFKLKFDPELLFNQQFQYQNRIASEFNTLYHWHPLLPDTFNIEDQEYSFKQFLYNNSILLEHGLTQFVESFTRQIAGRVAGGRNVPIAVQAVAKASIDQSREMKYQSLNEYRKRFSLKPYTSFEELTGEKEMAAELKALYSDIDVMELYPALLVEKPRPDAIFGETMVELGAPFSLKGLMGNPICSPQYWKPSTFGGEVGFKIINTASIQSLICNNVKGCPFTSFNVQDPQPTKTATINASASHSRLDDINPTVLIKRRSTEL
How it was run: (§2)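 Purified murine COX-2 (40 nM in footnote; 50 nM in methods) with 100 nM heme and 1 μM PPHP in 50 mM Tris-HCl pH 8.0, 0.5 mM phenol, 5% DMSO final. Five inhibitor concentrations up to 1 μM plus solvent control. Substrate (AA or 2-AG, 5 μM) added at 37 °C for 30 s. Quenched with solvent containing PGE2-d4/PGE2G-d5. Products measured by LC-MS/MS SRM.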

[3] = target: T2, Prostaglandin G/H synthase 2; assay: Inhibition of mouse COX2 using arachidonic acid as substrate preincubated for 3 mins followed by substrate addition and measured for 30 sec by LC/MS analysis; how it was run: as §2
[4] = target: T2, Prostaglandin G/H synthase 2; assay: Inhibition of mouse COX2 using [1-14C]AA as substrate preincubated for 20 mins followed by substrate addition and measured for 30 sec by thin layer chromatography analysis; how it was run: as §1

| Compound | IC50 [1] | IC50 [2] | IC50 [3] | IC50 [4] |
| --- | --- | --- | --- | --- |
| COc1cccc2[nH]c3c(c12)CCN=C3C | > 4000 nM | > 1000 nM | > 1000 nM | > 4000 nM |
| COc1ccc2[nH]c3c(c2c1)CCN=C3C | > 4000 nM | > 1000 nM | > 1000 nM | > 4000 nM |
| COc1ccc2c(c1)c1c(n2Cc2ccc(Cl)cc2)C(C)=NCC1 | > 4000 nM | > 1000 nM | > 1000 nM | 2100 nM |
